Here are results for 12 molecules from ChEMBL document CHEMBL1147233, “Chemistry and structure-activity relationship of HIV-1 integrase inhibitor integracide B and related natural products” (J Nat Prod, 2003).

Assay [1] concerns the target T1, Human immunodeficiency virus type 1 integrase (Human immunodeficiency virus 1, UniProt Q7ZJM1). The assay is described as follows: Inhibition of recombinant HIV1 integrase using unprocessed donor DNA by coupled assay. A digest of the protocol: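 Unprocessed donor DNA and inhibitor incubated with recombinant integrase together for 30 min, then target DNA added; strand-transfer product measured. Final DMSO 10%. IC50 from serial 2-fold dilutions in duplicate or triplicate; values without error limits are the average of these.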

Assay [2] concerns the target T1, Human immunodeficiency virus type 1 integrase. The experiment in a line: Inhibition of recombinant HIV1 integrase using preprocessed donor DNA treated after washing excess enzyme by strand transfer assay. A digest of the protocol: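 Integrase preincubated with preprocessed donor DNA, unbound enzyme washed off, then target DNA and inhibitor added together. Strand transfer product measured. Final DMSO 10%. IC50 from serial 2-fold dilutions run in duplicate or triplicate; values without error limits are the average of these.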

A short description of assay [3]: Inhibition of DNAse.
The target in assay [4] is Type II restriction enzyme EcoRI (Escherichia coli, UniProt P00642). The assay is described as follows: Inhibition of Escherichia coli ECOR1.
Sequence of Type II restriction enzyme EcoRI (P00642 whole entry): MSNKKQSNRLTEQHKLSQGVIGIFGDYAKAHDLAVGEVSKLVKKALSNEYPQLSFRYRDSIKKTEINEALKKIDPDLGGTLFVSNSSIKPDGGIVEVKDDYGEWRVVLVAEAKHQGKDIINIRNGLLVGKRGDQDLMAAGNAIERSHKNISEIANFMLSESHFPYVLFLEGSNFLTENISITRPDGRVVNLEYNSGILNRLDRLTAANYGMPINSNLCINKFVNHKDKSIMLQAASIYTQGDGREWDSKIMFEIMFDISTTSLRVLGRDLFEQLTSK

T1 sequence (Q7ZJM1 whole entry): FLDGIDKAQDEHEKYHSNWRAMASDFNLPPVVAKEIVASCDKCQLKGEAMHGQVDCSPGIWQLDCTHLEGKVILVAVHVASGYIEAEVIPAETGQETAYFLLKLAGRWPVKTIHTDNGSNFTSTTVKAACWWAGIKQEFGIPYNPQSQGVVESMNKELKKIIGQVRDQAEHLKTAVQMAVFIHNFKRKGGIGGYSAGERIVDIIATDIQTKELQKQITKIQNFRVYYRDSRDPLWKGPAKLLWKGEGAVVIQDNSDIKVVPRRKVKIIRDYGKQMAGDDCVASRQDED

For the molecule `C=C(CC[C@@H](C)[C@H]1CC=C2C3=C([C@@H](O)[C@H](OC(C)=O)[C@@]21C)[C@@]1(C)C[C@@H](O)[C@H](OC(=O)CN)C(C)(C)[C@@H]1CC3)C(C)C`, the concentration for half-maximal inhibition (IC50) in assay [1] was 18 µM; in assay [2] it was more than 50 µM; in assay [3], more than 50 µM; in assay [4] it was more than 50 µM.

Take `C=C(CC[C@@H](C)[C@H]1CC=C2C3=C([C@@H](O)[C@H](OC(C)=O)[C@@]21C)[C@@]1(C)C[C@H]2OC(C)(C)O[C@@H]2C(C)(C)[C@@H]1CC3)C(C)C`: the IC50 in assay [1], in assay [2], in assay [3] and in assay [4] was more than 50 µM each time.

Regarding `C=C(CC[C@@H](C)[C@H]1CC=C2C3=C([C@@H](O)[C@H](OC(C)=O)[C@@]21C)[C@@]1(C)C[C@@H](OC(=O)CNC(=O)OC(C)(C)C)[C@H](O)C(C)(C)[C@@H]1CC3)C(C)C`, the concentration for half-maximal inhibition (IC50) in assay [1], in assay [2], in assay [3] and in assay [4] was more than 50 µM throughout.

Turning to `C=C(CC[C@@H](C)[C@H]1CC=C2C3=C([C@@H](O)[C@H](OC(C)=O)[C@@]21C)[C@@]1(C)C[C@@H](OC(=O)CCC(=O)NO)[C@H](O)C(C)(C)[C@@H]1CC3)C(C)C`, the IC50 is 8 µM in assay [1], more than 50 µM in assay [2], more than 50 µM in assay [3] and more than 50 µM in assay [4].

As to `C=C(CC[C@@H](C)[C@H]1CC=C2C3=C([C@@H](O)[C@H](OC(C)=O)[C@@]21C)[C@@]1(C)C[C@@H](OCOC)[C@H](O)C(C)(C)[C@@H]1CC3)C(C)C`, the IC50 in assay [1] is more than 80 µM; in assay [2], more than 80 µM; in assay [3], more than 50 µM; in assay [4], more than 50 µM.

In the case of `C=C(CC[C@@H](C)[C@H]1CC=C2C3=C([C@@H](O)[C@H](OC(C)=O)[C@@]21C)[C@@]1(C)C[C@@H]2O[C@@H]2C(C)(C)[C@@H]1CC3)C(C)C`, the IC50 in assay [1], in assay [2], in assay [3] and in assay [4] was more than 50 µM throughout.

`C=C(CC[C@@H](C)[C@H]1CC=C2C3=C([C@@H](O)[C@H](OC(C)=O)[C@@]21C)[C@@]1(C)C[C@@H](OC(=O)CN)[C@H](OC(=O)CN)C(C)(C)[C@@H]1CC3)C(C)C`: the IC50 in assay [1] is 1.7 µM; in assay [2], 11.5 µM; in assay [3], 47 µM; in assay [4], more than 50 µM.

`C=C(CC[C@@H](C)[C@H]1C[C@@H](OC)c2c3c(cc(C)c21)[C@@]1(C)C[C@@H](O)[C@H](O)C(C)(C)[C@@H]1CC3)C(C)C`: the IC50 in assay [1] is 50 µM; in assay [2], more than 100 µM; in assay [3] it was more than 50 µM; in assay [4], more than 50 µM.

For `C[C@H](CCC(O)C(C)(C)O)[C@H]1CC[C@@]2(C)C3=C(CC[C@]12C)[C@@]1(C)C[C@@H](OC(=O)CC(C)(O)CC(=O)O)C(=O)C(C)(C)[C@@H]1CC3` (stereo partly drawn) [CLAVARIC ACID], the 50% inhibitory concentration (IC50) was 47 µM in assay [1], 85 µM in assay [2], more than 50 µM in assay [3] and more than 50 µM in assay [4].

Regarding `C=C(CC[C@@H](C)[C@H]1CC=C2C3=C([C@@H](O)[C@H](OC(C)=O)[C@@]21C)[C@@]1(C)CC[C@H](OS(=O)(=O)O)C(C)(C)[C@@H]1CC3)C(C)C`, the IC50 in assay [1] was 3.1 µM; in assay [2], 4.8 µM; in assay [3], more than 50 µM; in assay [4], more than 50 µM.

`C=C(CC[C@@H](C)[C@H]1CC=C2C3=C([C@@H](O)[C@H](OC(C)=O)[C@@]21C)[C@@]1(C)C[C@@H](O)[C@H](OC(=O)CCC(=O)OC)C(C)(C)[C@@H]1CC3)C(C)C`: the half-inhibitory concentration (IC50) in assay [1], in assay [2], in assay [3] and in assay [4] was more than 50 µM each time.

Take `C=C(CC[C@@H](C)[C@H]1CC=C2C3=C([C@@H](O)[C@H](OC(C)=O)[C@@]21C)[C@@]1(C)C[C@@H](O)[C@H](OC(=O)c2ccccc2)C(C)(C)[C@@H]1CC3)C(C)C`: the concentration for half-maximal inhibition (IC50) in assay [1] is more than 80 µM; in assay [2] it was more than 80 µM; in assay [3] it was more than 50 µM; in assay [4] it was more than 50 µM.
